Data published in article PMC2893247 (Journal of natural products, 2008).
Entries after “also recorded” stand apart in the source; their conditions may differ.

Columns and labels:
[1] = test system: NADH-ubiquinone oxidoreductase (complex I); experiment: Respiration of digitonin-permeabilized T47D cells, complex I substrates; type: cell-based, human; conditions: malate and pyruvate
[2] = test system: VEGF; experiment: ELISA assay for secreted VEGF protein in T47D cells; type: cell-based, human; conditions: 16 h; for effect on hypoxic induction of secreted VEGF protein: hypoxia (1% O2)
How it was run: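 T47D cells plated at 356,000/well and incubated overnight at 37°C. Test compound added in serum-free DMEM/F12. After 30 min in air, treatment continued 16 h under 1% O2/5% CO2/94% N2 or with 10 μM 1,10-phenanthroline. Secreted VEGF in conditioned medium measured by ELISA and normalised to total lysate protein (BCA assay).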

[3] = test system: HIF-1α protein; experiment: Western blot for nuclear HIF-1α protein in T47D cells; type: cell-based, human; conditions: T47D nuclear extract; for effect on induction of HIF-1α protein by hypoxia: 4 h hypoxia (1% O2)
How it was run: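 T47D cells plated at 10 × 10^6 per 100 mm dish for 16 h. Test compound given 30 min at 37°C, then 10 μM 1,10-phenanthroline or 1% O2 for 4 h. Nuclear extracts (60 μg protein) run on 8% SDS-PAGE and blotted to nitrocellulose. Probed with anti-HIF-1α monoclonal antibody (1:500, 1 h, RT), then HRP anti-mouse (1:30,000, 40 min), with chemiluminescent detection.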

[4] = test system: PC-3 cells; experiment: Cell proliferation/viability assay, PC-3; type: cell-based, human; conditions: normoxic or hypoxic conditions, data not shown
How it was run: (§1)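 Cells kept in DMEM/F12 with 10% FCS and antibiotics at 37°C. Plated at 30,000 cells/well and left overnight, then given test compound in serum-free medium. After 30 min, incubated 48 h under normoxia (5% CO2/95% air) or hypoxia (1% O2/5% CO2/94% N2). Viability read by neutral red or by sulforhodamine B (TCA fix, 0.4% dye, Tris extraction, A490 minus A690). Reported as % inhibition versus control.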

[5] = test system: HIF-1; experiment: T47D cell-based reporter assay for HIF-1 activity; design: species or system human
How it was run: (§2)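 PC-3 or T47D cells in DMEM/F12 with 10% FCS were transiently transfected with the HIF-1 reporter pHRE3-TK-luc. HIF-1 was induced by hypoxia (1% O2) or 10 μM 1,10-phenanthroline with test compound present. % inhibition = (1 − treated/induced luminescence) × 100. IC50 from concentration-response data, one experiment in triplicate. Potency given as fold change in IC50 relative to a reference analogue.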

[6] = test system: MDA-MB-231 cells; experiment: Cell proliferation/viability assay, MDA-MB-231; type: cell-based, human; conditions: normoxic or hypoxic conditions, data not shown
How it was run: as §1

[7] = test system: pGL3-Control construct; experiment: Luciferase expression from control construct pGL3-Control in T47D cells; type: cell-based, human; conditions: for IC50: Homo sapiens, T47D, read-out: IC50 on luciferase expression from pGL3-control
How it was run: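 T47D cells in DMEM/F12 with 10% FCS were transiently transfected with the constitutive pGL3-Control luciferase construct. Cells were treated with test compound and exposed to hypoxia (1% O2). Luciferase read-out as % inhibition = (1 − treated/induced light output) × 100. IC50 taken from concentration-response data, one experiment in triplicate.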

[8] = test system: HIF-1; experiment: PC-3 cell-based reporter assay for HIF-1 activity; design: species or system human
How it was run: as §2

In the case of `C=C(C)[C@H]1Cc2c(ccc3c2O[C@@H]2COc4cc(OC)c(OC)cc4[C@@H]2C3=O)O1` [rotenone, reference compound], the “effect on complex I-mediated mitochondrial respiration” value [1] is reported as “inhibited”.

With `C/C(=C\CCc1ccoc1)CC/C=C(\C)CCCC1=CC(=O)OC1` [Compound 6, furospongolide] the “effect on complex I-mediated mitochondrial respiration” value [1] was “selectively inhibits mitochondrial complex I-mediated respiration; also recorded: disrupting complex I”, the “effect on increase in secreted VEGF protein level caused by 1,10-phenanthroline” value ([2]; 30 μM, 1,10-phenanthroline (10 μM)) was “did not affect” and the “effect on hypoxic induction of secreted VEGF protein” value [2] was “decreased hypoxic induction of secreted VEGF proteins in a concentration-dependent manner; also recorded: inhibits hypoxic induction of HIF-1 target VEGF protein”. For the same molecule, the “effect on hypoxic induction of secreted VEGF protein” value ([2]; listed as Furospongolide) was “blocked the induction”, the “effect on induction of HIF-1α protein by 1,10-phenanthroline” value ([3]; 4 h 1,10-phenanthroline 10 μM) was “only weakly inhibited” and the “effect on induction of HIF-1α protein by hypoxia” value [3] was “blocked the induction of HIF-1α protein by hypoxia; also recorded: blocks the induction of nuclear HIF-1 α protein accumulation”. The “effect on induction of HIF-1α protein by hypoxia” value ([3]; listed as Furospongolide) was “inhibiting the hypoxic induction of HIF-1α protein”, the “effect on cell proliferation/viability” value [4] was “Neither 6 nor the 6/6a mixture affected” and the “selectivity towards HIF-1 inhibition relative to suppression of hypoxic T47D cell proliferation/viability” value [5] was “more than 10 fold”. For the same molecule, the “effect on cell proliferation/viability” value [6] was “Neither 6 nor the 6/6a mixture affected”.

In the case of `CC(=O)C1=CC[C@H]2[C@]3(C)CC[C@H]4C(C)(C)CCC[C@]4(CO)[C@H]3CC(=O)[C@]2(C)[C@H]1C=O` [Compound 9, 22-hydroxy-24-methyl-12,24-dioxoscalar-16-en-25-al], the IC50 [7] is reported as 2.6 µM.

`COC(=O)[C@]12CCCC(C)(C)[C@@H]1CC[C@@]1(C)[C@@H]3CC=C(C(C)=O)[C@H](C=O)[C@@]3(C)C(=O)C[C@@H]12` [Compound 8, 24-methyl-12,24,25-trioxoscalar-16-en-22-oate] was tested, and the “reduction in potency of HIF-1 inhibition in comparison to 7” value [5] was 5 to 7 fold, the “reduction in potency of HIF-1 inhibition in comparison to 7” value [8] was 11 to 15 fold and the IC50 [7] was 23 µM.

In the case of `CC(=O)C1=CC[C@H]2[C@]3(C)CC[C@H]4C(C)(C)CCC[C@]4(CO)[C@H]3C[C@H](O)[C@]2(C)[C@H]1C=O` [Compound 7, 22-Hydroxy-24-methyl-12α-hydroxy-24-oxoscalar-16-en-25-al], the “effect on luciferase expression from control construct pGL3-Control” value ([7]; Figure 1B, 1D) is reported as “suppressed luciferase expression”.
